The values that follow come from ChEMBL document CHEMBL4184173, “Synthesis and in vitro evaluations of 6-(hetero)-aryl-imidazo[1,2-b]pyridazine-3-sulfonamide's as an inhibitor of TNF-α production” (Bioorg Med Chem Lett, 2018).

SMILES strings stand for the structures. pIC50: −log10 of the molar value.

One test concerns PBMC. Put plainly: Cytotoxicity against human PBMC by MTS assay. In kind it is cell-based. Put shortly:
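Cells from the LPS-stimulated hPBMC assay were given MTS-[…] reagent and incubated 5-6 h until absorbance reached 0.5. Read at 490 nm. Percent cytotoxicity was calculated from mean absorbance relative to the 0.5% DMSO vehicle control.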
In general terms: Tetrazolium assays rely on reduction of a dye to a coloured formazan, in cell work by metabolically active cells.
`CS(=O)(=O)c1ccc(-c2ccc3ncc(S(=O)(=O)N4CCC(C#N)(c5ccccc5)CC4)n3n2)cc1`: the pIC50 (commonly −log10 of the IC50, conventionally taken in molar units) is < 4.52.
On to `N#CC1(c2ccccc2)CCN(S(=O)(=O)c2cnc3ccc(Cl)nn23)CC1`, for which the pIC50 is < 4.52.
With `O=S(=O)(c1cnc2ccc(-c3cncc(F)c3)nn12)N1CCN(c2ccccn2)CC1`, the pIC50 was < 4.52.
Still for that read-out and setting: to `CS(=O)(=O)c1ccc(-c2ccc3ncc(S(=O)(=O)NCC4CCCO4)n3n2)cc1` (centres undefined) belongs < 4.52.
Same read-out and setting: under `O=S(=O)(NCC1CCCO1)c1cnc2ccc(-c3cncc(C(F)(F)F)c3)nn12` (centres undefined) stands < 4.52; under `COc1cccc(CNS(=O)(=O)c2cnc3ccc(-c4cncc(C(F)(F)F)c4)nn23)c1`, < 4.52.
Consider `COc1cccc(CNS(=O)(=O)c2cnc3ccc(-c4ccc(OC)nc4)nn23)c1`, for which the pIC50 was < 4.52.
Still for that read-out and setting: under `O=S(=O)(c1cnc2ccc(-c3cccnc3)nn12)N1CCN(c2ccccn2)CC1` stands < 4.52; under `O=S(=O)(NCC1CCCO1)c1cnc2ccc(-c3cccnc3)nn12` (centres undefined), < 4.52.
For the compound `N#CC1(c2ccccc2)CCN(S(=O)(=O)c2cnc3ccc(-c4cncc(F)c4)nn23)CC1`, the pIC50 is < 4.52.
Same read-out and setting: under `O=S(=O)(NCC1CCCO1)c1cnc2ccc(-c3cncc(F)c3)nn12` (centres undefined) stands < 4.52; under `NS(=O)(=O)c1cnc2ccc(Cl)nn12`, < 4.52; under `N#CC1(c2ccccc2)CCN(S(=O)(=O)c2cnc3ccc(-c4cccnc4)nn23)CC1`, < 4.52.
Take `O=S(=O)(c1cnc2ccc(Cl)nn12)N1CCN(c2ccccc2)CC1`: the pIC50 was < 4.52.
With `O=S(=O)(c1cnc2ccc(Cl)nn12)N1CCN(Cc2ccccc2)CC1`, the negative-log IC50 (pIC50) was < 4.52.
The same measure, in the same setting: to `COc1cccc(CNS(=O)(=O)c2cnc3ccc(-c4ccc(S(C)(=O)=O)cc4)nn23)c1` belongs < 4.52; to `CCN1CCN(S(=O)(=O)c2cnc3ccc(-c4ccc(OC)cc4)nn23)CC1`, < 4.52; to `CCN1CCN(S(=O)(=O)c2cnc3ccc(-c4ccc(OC)nc4)nn23)CC1`, < 4.52.
Consider `O=S(=O)(c1cnc2ccc(-c3cncc(C(F)(F)F)c3)nn12)N1CCN(c2ccccn2)CC1`, for which the pIC50 is < 4.52.
On the same count and under the same terms, to `COc1ccc(-c2ccc3ncc(S(=O)(=O)NCC4CCCO4)n3n2)cc1` (centres undefined) belongs < 4.52; to `COc1ccc(-c2ccc3ncc(S(=O)(=O)NCC4CCCO4)n3n2)cn1` (centres undefined), < 4.52; to `N#CC1(c2ccccc2)CCN(S(=O)(=O)c2cnc3ccc(-c4cncc(C(F)(F)F)c4)nn23)CC1`, < 4.52.
On the same count and under the same terms, to `Nc1ncc(-c2ccc3ncc(S(=O)(=O)N4CCN(c5ccccn5)CC4)n3n2)cc1C(F)(F)F` belongs < 4.52; to `CCN1CCN(S(=O)(=O)c2cnc3ccc(-c4cncc(F)c4)nn23)CC1`, < 4.52.
On the same count and under the same terms, to `COc1cccc(CNS(=O)(=O)c2cnc3ccc(-c4cncc(F)c4)nn23)c1` belongs < 4.52; to `O=S(=O)(c1cnc2ccc(Cl)nn12)N1CCN(c2ccccn2)CC1`, < 4.52; to `O=S(=O)(NCC1CCCO1)c1cnc2ccc(Cl)nn12` (centres undefined), < 4.52.
Take `O=S(=O)(c1cnc2ccc(-c3cccnc3)nn12)N1CCN(Cc2ccccc2)CC1`: the pIC50 was < 4.52.
As to `CCN1CCN(S(=O)(=O)c2cnc3ccc(-c4ccc(S(C)(=O)=O)cc4)nn23)CC1`, the pIC50 is < 4.52.
Same read-out and setting: under `CCN1CCN(S(=O)(=O)c2cnc3ccc(-c4cncc(C(F)(F)F)c4)nn23)CC1` stands < 4.52.
With `COc1ccc(-c2ccc3ncc(S(=O)(=O)N4CCN(c5ccccn5)CC4)n3n2)cn1`, the negative-log IC50 (pIC50) was < 4.52.
On to `COc1cccc(CNS(=O)(=O)c2cnc3ccc(-c4cccnc4)nn23)c1`, for which the pIC50 is < 4.52.
Turning to `COc1ccc(-c2ccc3ncc(S(=O)(=O)N4CCC(C#N)(c5ccccc5)CC4)n3n2)cc1OC`, the pIC50 was < 4.52.
On the same count and under the same terms, to `COc1cccc(CNS(=O)(=O)c2cnc3ccc(-c4cnc(N)c(C(F)(F)F)c4)nn23)c1` belongs < 4.52; to `CS(=O)(=O)c1ccc(-c2ccc3ncc(S(=O)(=O)N4CCN(Cc5ccccc5)CC4)n3n2)cc1`, < 4.52.
For `CS(=O)(=O)c1ccc(-c2ccc3ncc(S(=O)(=O)N4CCN(c5ccccn5)CC4)n3n2)cc1`, the pIC50 was < 4.52.
On the same count and under the same terms, under `Nc1ncc(-c2ccc3ncc(S(N)(=O)=O)n3n2)cc1C(F)(F)F` stands < 4.52; under `CCN1CCN(S(=O)(=O)c2cnc3ccc(-c4cccnc4)nn23)CC1`, < 4.52.
Take `CCN1CCN(S(=O)(=O)c2cnc3ccc(Cl)nn23)CC1`: the pIC50 was < 4.52.
As to `O=S(=O)(c1cnc2ccc(-c3cncc(F)c3)nn12)N1CCN(Cc2ccccc2)CC1`, the pIC50 was < 4.52.
As to `COc1cccc(CNS(=O)(=O)c2cnc3ccc(Cl)nn23)c1`, the pIC50 is < 4.52.
As for `COc1ccc(C2CNC(=O)C2)cc1OC1CCCC1` (centres undefined) [ROLIPRAM], the pIC50 is < 4.52.

Another test has as its system L929. Nature of the test: Cytoprotective against human TNF-alpha-induced cell death in mouse L929 cells by MTT assay. Format: functional, cell-based.
`O=C1/C(=N/Nc2ccc(Cl)c([N+](=O)[O-])c2)C(c2ccccc2)NN1c1nc(-c2ccccc2)cs1` (centres undefined) gave a pIC50 of 5.05.

The target of another test is T1, Tumor necrosis factor (Mus musculus, UniProt P06804).
T1 sequence (P06804 whole entry): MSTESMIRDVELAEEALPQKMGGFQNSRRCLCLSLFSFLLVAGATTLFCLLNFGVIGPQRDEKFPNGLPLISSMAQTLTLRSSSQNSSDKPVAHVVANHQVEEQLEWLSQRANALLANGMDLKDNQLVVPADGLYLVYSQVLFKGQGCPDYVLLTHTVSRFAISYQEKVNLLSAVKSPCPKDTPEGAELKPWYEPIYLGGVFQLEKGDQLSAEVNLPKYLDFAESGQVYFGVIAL
Put plainly: Inhibition of mouse recombinant TNF-alpha binding to antibody preincubated for 30 mins followed by antibody addition measured after 2 hrs by ELISA.
In the case of `CCCCn1cnc(CC(c2c(O)c3ccccc3oc2=O)c2c(O)c3ccccc3oc2=O)c1Cl`, the pIC50 is 4.78.
